Converted amounts (≈) assume the structure as drawn. Blank lines part the entries; values can stand above or below the compound they belong to.
Columns and labels:
[1] = tested on: Cryptococcus gattii species complex; test: Antifungal activity against Cryptococcus gattii L28/02 after 48 to 72 hrs by broth microdilution method; type: functional, Cryptococcus bacillisporus
How it was run: (§1)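 CLSI M27-A3 broth microdilution in RPMI with L-glutamine, buffered to pH 7.0 with 0.165 M MOPS. Colonies grown twice on SDA, 48 h at 35°C. Inoculum set to 70% transmittance at 530 nm, then diluted to 1-5 x10^3 cells/mL. Test agents dissolved in DMSO, serially diluted, tested at 0.1 to 62.5 µM. Plates held at 35°C for 48-72 h. MIC is the lowest concentration giving an optically clear well, read visually against drug-free growth controls.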

[2] = tested on: Cryptococcus neoformans; test: Antifungal activity against Cryptococcus neoformans 5396 after 48 to 72 hrs by broth microdilution method; type: functional
How it was run: (§2)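 CLSI M27-A3 broth microdilution. Isolates subcultured twice on SDA, 48 h at 35°C. Saline suspension adjusted to 70% transmittance at 530 nm, then diluted to 1-5 x10^3 cells/mL in RPMI with L-glutamine, 0.165 M MOPS, pH 7.0. Compounds in DMSO, tested at […]. 35°C for 48-72 h. MIC read visually as the lowest concentration giving an optically clear well.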

[3] = tested on: Cryptococcus neoformans; test: Antifungal activity against Cryptococcus neoformans 96806 after 48 to 72 hrs by broth microdilution method; type: functional; how it was run: as §2
[4] = tested on: Cryptococcus gattii species complex; test: Antifungal activity against Cryptococcus gattii 135L/03 after 48 to 72 hrs by broth microdilution method; type: functional, Cryptococcus bacillisporus; how it was run: as §1
[5] = tested on: Cryptococcus neoformans; test: Antifungal activity against Cryptococcus neoformans F10 after 48 to 72 hrs by broth microdilution method; type: functional; how it was run: as §2
[6] = tested on: Cryptococcus gattii species complex; test: Antifungal activity against Cryptococcus gattii ICB181 after 48 to 72 hrs by broth microdilution method; type: functional, Cryptococcus bacillisporus; how it was run: as §1
[7] = Selectivity index, ratio of IC50 for African green monkey Vero cells to MIC for Cryptococcus neoformans ATCC 24067; type: toxicity, cell-based
[8] = tested on: Cryptococcus gattii species complex; test: Antifungal activity against Cryptococcus gattii L24/01 after 48 to 72 hrs by broth microdilution method; type: functional, Cryptococcus bacillisporus; how it was run: as §1
[9] = tested on: Cryptococcus neoformans; test: Antifungal activity against Cryptococcus neoformans ATCC 62066 after 48 to 72 hrs by broth microdilution method; type: functional
[10] = tested on: Cryptococcus neoformans; test: Antifungal activity against Cryptococcus neoformans CN31 after 48 to 72 hrs by broth microdilution method; type: functional; how it was run: as §2
[11] = tested on: Cryptococcus bacillisporus; test: Antifungal activity against Cryptococcus gattii ATCC 32608 after 48 to 72 hrs by broth microdilution method; type: functional; how it was run: as §1
[12] = tested on: Vero; test: Cytotoxicity against African green monkey Vero cells assessed as cell viability measured after 48 hrs by MTT assay; type: cell-based; conditions: Chlorocebus sabaeus
How it was run: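 VERO cells in D-MEM with 5% FBS, used up to 20 passages. Seeded 1 x 10^4 cells/well, pre-incubated 24 h at 37°C. Exposed 48 h at 37°C, 5% CO2, to eight nonserial dilutions from 100 to 0.0128 µM, with 0.5% DMSO control. MTT reduction read-out, corrected for background and blank. IC50 reported as median with 95% CI. Triplicate, two independent experiments.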

[13] = tested on: Cryptococcus gattii species complex; test: Antifungal activity against Cryptococcus gattii 1913ER after 48 to 72 hrs by broth microdilution method; type: functional, Cryptococcus bacillisporus; how it was run: as §1
[14] = tested on: Cryptococcus gattii species complex; test: Antifungal activity against Cryptococcus gattii 23/10993 after 48 to 72 hrs by broth microdilution method; type: functional, Cryptococcus bacillisporus; how it was run: as §1
[15] = tested on: Cryptococcus gattii species complex; test: Ratio of compound MIC for Cryptococcus gattii ICB181 in presence of amphotericin B to compound MIC for Cryptococcus gattii ICB181 in absence of amphotericin B by checkerboard microtiter test; type: functional, Cryptococcus bacillisporus
How it was run: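 Checkerboard microdilution: eight two-fold dilutions of test compound (0.11 to 15.6 µM) crossed with amphotericin B (0.025 to 3.9 µM, in DMSO) or fluconazole (0.48 to 62.5 µM, in water). Inoculum per CLSI M27-A3 in RPMI-MOPS pH 7.0, 1-5 x10^3 cells/mL. Growth 48 to 72 h. Effective MIC is the combination concentration giving complete inhibition. FICs derived from MICs in combination versus alone.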

[16] = tested on: Cryptococcus neoformans; test: Antifungal activity against Cryptococcus neoformans LMM820 after 48 to 72 hrs by broth microdilution method; type: functional; how it was run: as §2
[17] = tested on: Cryptococcus gattii species complex; test: Antifungal activity against Cryptococcus gattii 547/OTTI-97-PI-10 after 48 to 72 hrs by broth microdilution method; type: functional, Cryptococcus bacillisporus; how it was run: as §1
[18] = tested on: Cryptococcus gattii species complex; test: Antifungal activity against Cryptococcus gattii LMM818 after 48 to 72 hrs by broth microdilution method; type: functional, Cryptococcus bacillisporus; how it was run: as §1
[19] = tested on: Cryptococcus neoformans; test: Antifungal activity against Cryptococcus neoformans 27JF after 48 to 72 hrs by broth microdilution method; type: functional; how it was run: as §2
[20] = tested on: Cryptococcus gattii species complex; test: Antifungal activity against Cryptococcus gattii 196L/03 after 48 to 72 hrs by broth microdilution method; type: functional, Cryptococcus bacillisporus; how it was run: as §1
[21] = Cytotoxicity against C57BL/6 mouse peritoneal macrophages assessed as cell viability measured after 48 hrs by MTT assay; type: cell-based; conditions: C57BL/6, Peritoneal macrophage cell
How it was run: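 Thioglycollate-elicited peritoneal macrophages from male C57BL/6 mice, 6–8 weeks old, in RPMI with 10% FBS. Seeded 1 x 10^5 cells/well, pre-incubated 24 h at 37°C. Exposed 48 h at 37°C, 5% CO2, to eight nonserial dilutions from 100 to 0.0128 µM, with 0.5% DMSO control. MTT read-out, % inhibition versus DMSO control. IC50 reported as median with 95% CI. Triplicate, two independent experiments.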

[22] = tested on: Cryptococcus neoformans; test: Antifungal activity against Cryptococcus neoformans 28JF after 48 to 72 hrs by broth microdilution method; type: functional; how it was run: as §2
[23] = tested on: Cryptococcus gattii species complex; test: Antifungal activity against Cryptococcus gattii L27/01 after 48 to 72 hrs by broth microdilution method; type: functional, Cryptococcus bacillisporus; how it was run: as §1
[24] = tested on: Cryptococcus neoformans; test: Antifungal activity against Cryptococcus neoformans VM-MCMMPI after 48 to 72 hrs by broth microdilution method; type: functional; how it was run: as §2
[25] = tested on: Cryptococcus neoformans; test: Antifungal activity against Cryptococcus neoformans WP after 48 to 72 hrs by broth microdilution method; type: functional; how it was run: as §2
[26] = Selectivity index, ratio of IC50 for C57BL/6 mouse peritoneal macrophages to MIC for Cryptococcus neoformans ATCC 24067
How it was run: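 SI = IC50/MIC. Thioglycollate-elicited peritoneal macrophages from C57BL/6 mice are seeded at 1 x 10^5/well. They are exposed for 48 h at 37°C to eight concentrations from 100 to 0.0128 µM. Viability read by MTT versus 0.5% DMSO control, triplicate in two experiments.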

[27] = tested on: Cryptococcus neoformans; test: Antifungal activity against Cryptococcus neoformans ATCC 24067 after 48 to 72 hrs by broth microdilution method; type: functional; how it was run: as §2
[28] = tested on: Cryptococcus neoformans; test: Antifungal activity against Cryptococcus neoformans ATCC 28957 after 48 to 72 hrs by broth microdilution method; type: functional; how it was run: as §2

MIC [1]: 1.9 µM (≈ 0.542 µg/mL)
MIC [2]: 1.4 µM (≈ 0.4 µg/mL)
MIC [3]: 1.9 µM (≈ 0.542 µg/mL)
MIC [4]: 1.9 µM (≈ 0.542 µg/mL)
MIC [5]: 1.7 µM (≈ 0.485 µg/mL)
MIC [6]: 0.7 µM (≈ 0.2 µg/mL)
MIC [8]: 1.4 µM (≈ 0.4 µg/mL)
MIC [9]: 1.2 µM (≈ 0.342 µg/mL)
MIC [10]: 1.4 µM (≈ 0.4 µg/mL)
MIC [11]: 1.4 µM (≈ 0.4 µg/mL)
MIC [13]: 1.4 µM (≈ 0.4 µg/mL)
MIC [14]: 1.9 µM (≈ 0.542 µg/mL)
MIC [16]: 1.7 µM (≈ 0.485 µg/mL)
MIC [17]: 1.9 µM (≈ 0.542 µg/mL)
MIC [18]: 2.2 µM (≈ 0.628 µg/mL)
MIC [19]: 2.4 µM (≈ 0.685 µg/mL)
MIC [20]: 1.4 µM (≈ 0.4 µg/mL)
MIC [22]: 2.7 µM (≈ 0.771 µg/mL)
MIC [23]: 1 µM (≈ 0.285 µg/mL)
MIC [24]: 1.4 µM (≈ 0.4 µg/mL)
MIC [25]: 2.2 µM (≈ 0.628 µg/mL)
MIC [27]: 0.9 µM (≈ 0.257 µg/mL)
MIC [28]: 1.2 µM (≈ 0.342 µg/mL)
SMILES: C(=N\Nc1nc(-c2ccccc2)cs1)/C1CCCCC1
MFC [1]: 7.8 µM (≈ 2.23 µg/mL)
MFC [2]: 1.9 µM (≈ 0.542 µg/mL)
MFC [3]: 3.9 µM (≈ 1.11 µg/mL)
MFC [4]: 3.9 µM (≈ 1.11 µg/mL)
MFC [5]: 3.9 µM (≈ 1.11 µg/mL)
MFC [6]: 3.9 µM (≈ 1.11 µg/mL)
selectivity ratio [7]: 111
MFC [8]: 3.9 µM (≈ 1.11 µg/mL)
MFC [9]: 7.8 µM (≈ 2.23 µg/mL)
MFC [10]: 1.9 µM (≈ 0.542 µg/mL)
MFC [11]: 1.9 µM (≈ 0.542 µg/mL)
IC50 [12]: > 100 µM
MFC [13]: 7.8 µM (≈ 2.23 µg/mL)
MFC [14]: 7.8 µM (≈ 2.23 µg/mL)
fractional inhibitory concentration index (FICI) [15]: 4.98
MFC [16]: 1.9 µM (≈ 0.542 µg/mL)
MFC [17]: 7.8 µM (≈ 2.23 µg/mL)
MFC [18]: 3.9 µM (≈ 1.11 µg/mL)
MFC [19]: 7.8 µM (≈ 2.23 µg/mL)
MFC [20]: 3.9 µM (≈ 1.11 µg/mL)
IC50 [21]: > 100 µM
MFC [22]: 7.8 µM (≈ 2.23 µg/mL)
MFC [23]: 1.9 µM (≈ 0.542 µg/mL)
MFC [24]: 3.9 µM (≈ 1.11 µg/mL)
MFC [25]: 3.9 µM (≈ 1.11 µg/mL)
Ratio [26]: 111
MFC [28]: 7.8 µM (≈ 2.23 µg/mL)

MIC [1]: 0.08 µM (≈ 0.0739 µg/mL)
MIC [2]: 0.06 µM (≈ 0.0554 µg/mL)
MIC [3]: 0.09 µM (≈ 0.0832 µg/mL)
MIC [4]: 0.14 µM (≈ 0.129 µg/mL)
MIC [5]: 0.06 µM (≈ 0.0554 µg/mL)
MIC [6]: 0.12 µM (≈ 0.111 µg/mL)
MIC [8]: 0.04 µM (≈ 0.037 µg/mL)
MIC [9]: 0.03 µM (≈ 0.0277 µg/mL)
MIC [10]: 0.08 µM (≈ 0.0739 µg/mL)
MIC [11]: 0.14 µM (≈ 0.129 µg/mL)
MIC [13]: 0.08 µM (≈ 0.0739 µg/mL)
MIC [14]: 0.08 µM (≈ 0.0739 µg/mL)
MIC [16]: 0.06 µM (≈ 0.0554 µg/mL)
MIC [17]: 0.04 µM (≈ 0.037 µg/mL)
MIC [18]: 0.14 µM (≈ 0.129 µg/mL)
MIC [19]: 0.07 µM (≈ 0.0647 µg/mL)
MIC [20]: 0.04 µM (≈ 0.037 µg/mL)
MIC [22]: 0.11 µM (≈ 0.102 µg/mL)
MIC [23]: 0.08 µM (≈ 0.0739 µg/mL)
MIC [24]: 0.07 µM (≈ 0.0647 µg/mL)
MIC [25]: 0.09 µM (≈ 0.0832 µg/mL)
MIC [27]: 0.09 µM (≈ 0.0832 µg/mL)
MIC [28]: 0.04 µM (≈ 0.037 µg/mL)
SMILES: C[C@@H]1[C@H](O)[C@@H](C)/C=C/C=C/C=C/C=C/C=C/C=C/C=C/[C@H](O[C@@H]2O[C@H](C)[C@@H](O)[C@H](N)[C@@H]2O)C[C@@H]2O[C@](O)(C[C@@H](O)C[C@@H](O)[C@H](O)CC[C@@H](O)C[C@@H](O)CC(=O)O[C@H]1C)C[C@H](O)[C@H]2C(=O)O [AMPHOTERICIN B]
MFC [1]: 0.1 µM (≈ 0.0924 µg/mL)
MFC [2]: 0.11 µM (≈ 0.102 µg/mL)
MFC [3]: 0.45 µM (≈ 0.416 µg/mL)
MFC [4]: 0.5 µM (≈ 0.462 µg/mL)
MFC [5]: 0.11 µM (≈ 0.102 µg/mL)
MFC [6]: 0.9 µM (≈ 0.832 µg/mL)
selectivity ratio [7]: 206
MFC [8]: 0.1 µM (≈ 0.0924 µg/mL)
MFC [9]: 0.22 µM (≈ 0.203 µg/mL)
MFC [10]: 0.45 µM (≈ 0.416 µg/mL)
MFC [11]: 0.9 µM (≈ 0.832 µg/mL)
IC50 [12]: > 100 µM
MFC [13]: 0.1 µM (≈ 0.0924 µg/mL)
MFC [14]: 0.1 µM (≈ 0.0924 µg/mL)
MFC [16]: 0.22 µM (≈ 0.203 µg/mL)
MFC [17]: 0.1 µM (≈ 0.0924 µg/mL)
MFC [18]: 0.2 µM (≈ 0.185 µg/mL)
MFC [19]: 0.45 µM (≈ 0.416 µg/mL)
MFC [20]: 0.2 µM (≈ 0.185 µg/mL)
IC50 [21]: 53.4 µM
MFC [22]: 0.22 µM (≈ 0.203 µg/mL)
MFC [23]: 0.1 µM (≈ 0.0924 µg/mL)
MFC [24]: 0.22 µM (≈ 0.203 µg/mL)
MFC [25]: 0.22 µM (≈ 0.203 µg/mL)
Ratio [26]: 109.81
MFC [28]: 0.22 µM (≈ 0.203 µg/mL)
